In PubChem BioAssay AID624016 (Broad Institute, 2012):
Activity calls are given as the source filed them.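 The calls were made as follows: active = fitted curve reaching 35% inhibition at both 405 and 600 nm absorbance, in duplicate, within twice the top valid dose; inactive = the rest, including signal rising instead of falling.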

Tests used:
[1] = P. aeruginosa growth delay under iron chelation, dose response, absorbance 405 nm, dry powder, set 4 (AID 624016); conditions: P. aeruginosa + EDDHA, pyoverdine absorbance 405 nm, 24-30 h
Summary of the method: (§1)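 test system = P. aeruginosa ATCC 15692 cells | schedule = 24-30 h exposure at 37 °C | measured by = absorbance 405 nm, pyoverdine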

[2] = tested on: P. aeruginosa + EDDHA, pyoverdine absorbance 405 nm, 24-30 h; test: as above
Summary of the method: as §1

Row | Compound | activity change, negative = inhibition ([1]; at 50 µM (top of the series)) | other results
1 | CCCCC(C#N)c1ccc(C(F)(F)F)cc1 (configuration not stated) | -3.25% (inactive) | 
2 | N#CC(c1ccc(C(F)(F)F)cc1)c1ccc(C(F)(F)F)c(Cl)n1 (configuration not stated) | 2.24% (inactive) | 
3 | CCCCC(C#N)c1ccc(Cl)cc1 (configuration not stated) | -0.817% (inactive) | 
4 | CC(C#N)(c1ccc(Cl)cc1)c1ccc(C(F)(F)F)cn1 (configuration not stated) | -4.71% (inactive) | 
5 | Cc1ccc(C(C#N)c2ccccc2OC(F)(F)F)nc1C#N (configuration not stated) |  | activity change, negative = inhibition ([1]; at 16 µM (top of the series)): -24.9% (inactive)
6 | CCCCC(C#N)c1ccccc1OC(F)(F)F (configuration not stated) | -2.91% (inactive) | 
7 | N#CC(c1ccc(C(F)(F)F)cc1)c1cccc(C(F)(F)F)n1 (configuration not stated) |  | AC35 [2]: > 50 µM (inactive)
8 | N#CC(c1cccc(C(F)(F)F)n1)c1ccc(Cl)cc1F (configuration not stated) |  | AC35 [2]: 15 µM
9 | CCCC(C#N)c1ccc(Cl)cc1 (configuration not stated) | -8.71% (inactive) | 
10 | N#CC(c1ccc(Cl)cc1)c1ccc(C(F)(F)F)cn1 (configuration not stated) | 3.24% (inactive) | 
11 | N#CC(c1ccc(Cl)cc1)c1cccc(C(F)(F)F)n1 (configuration not stated) |  | AC35 [2]: 8.64 µM
12 | N#CC(c1ccc(C(F)(F)F)cc1)c1cccc(Cl)n1 (configuration not stated) | -4.32% (inactive) | 
13 | CCCCC(C#N)c1ccc(Cl)cc1F (configuration not stated) | 5.25% (inactive) | 
14 | CCCCC(C#N)c1ccc(Cl)cc1Cl (configuration not stated) | -5.19% (inactive) | 
15 | N#CC(c1ccc(F)cc1)c1cccc(C(F)(F)F)n1 (configuration not stated) |  | AC35 [2]: 28.9 µM
16 | N#CC(c1cccc(C(F)(F)F)n1)c1ccccc1OC(F)(F)F (configuration not stated) | -7.92% (inactive) | 
17 | CC(C)CC(C#N)c1ccc(Cl)cc1 (configuration not stated) | -16.3% (inactive) | 
18 | N#CC(c1ccc(Cl)cc1)c1ncccc1Cl (configuration not stated) |  | AC35 [2]: 10.7 µM
19 | N#CC(c1ccc(C(F)(F)F)c(Cl)n1)c1ccc(Cl)cc1Cl (configuration not stated) | 15.9% (inactive) | 
20 | N#CC(c1ccc(C(F)(F)F)c(Cl)n1)c1ccccc1OC(F)(F)F (configuration not stated) | -6.71% (inactive) | 
21 | N#Cc1ccc(C(C#N)c2ccc(Cl)cc2Cl)nc1 (configuration not stated) | -0.009% (inactive) | 
22 | N#Cc1cccc(C(C#N)c2ccc(Cl)cc2F)n1 (configuration not stated) | -15.5% (inactive) | 
23 | N#CC(c1ccc(Cl)cc1Cl)c1ncccc1Cl (configuration not stated) | 1.29% (inactive) | 
24 | CCCCC(C#N)c1ccc(F)cc1 (configuration not stated) | -0.303% (inactive) | 
25 | N#CC(c1ccc(F)cc1)c1ccc(C(F)(F)F)c(Cl)n1 (configuration not stated) | -4.12% (inactive) | 
26 | N#CC(c1ccc(Cl)cc1)c1ccc(C(F)(F)F)c(Cl)n1 (configuration not stated) | 20.6% (inactive) | 
27 | N#CC(c1cccc(Cl)n1)c1ccc(Cl)cc1F (configuration not stated) |  | AC35 [2]: 22.3 µM
